Assay results: ChEMBL document CHEMBL1124146, “Synthesis of the tumorigenic 3,4-dihydrodiol metabolites of dibenz[a,j]anthracene and 7,14-dimethyldibenz[a,j]anthracene” (1988)

Key:
Type in all cases: functional
[1] = species: Mus musculus; assay: Compound was tested at a dose of 400 nmol for the skin tumor initiating activity expressed as papillomas per mouse
In short: (§1)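 The initiator was applied topically to the shaved skin in 0.2 mL peroxide-free THF; controls received THF only. After 2 weeks, 3.4 nmol TPA in 0.2 mL acetone was given twice weekly. Papillomas were recorded weekly, with random histology. Means were compared by Student's t test.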

[2] = species: Mus musculus; assay: Compound was tested at a dose of 400 nmol for the skin tumor initiating activity expressed as percent of mice with papillomas; in short: as §1
[3] = species: Mus musculus; assay: Compound was tested at a dose of 100 nmol for the skin tumor initiating activity expressed as percent of mice with papillomas; in short: as §1
[4] = species: Mus musculus; assay: Compound was tested at a dose of 100 nmol for the skin tumor initiating activity expressed as papillomas per mouse; in short: as §1

Structure (SMILES): O[C@H]1[C@H]2O[C@H]2c2c(ccc3cc4ccc5ccccc5c4cc23)[C@@H]1O
- Activity [1]: 3.95
- Activity [2]: 92%

Structure (SMILES): c1ccc2c(c1)ccc1cc3ccc4ccccc4c3cc12 [DIBENZO[A,J]ANTHRACENE]
- Activity [1]: 0.58
- Activity [2]: 29%

Structure (SMILES): Cc1c2ccc3c(c2c(C)c2c1ccc1ccccc12)C=C[C@H](O)[C@H]3O
- Activity [1]: 14.7
- Activity [3]: 93%
- Activity [4]: 9.9
- Activity [2]: 100%

Structure (SMILES): Cc1c2ccc3ccccc3c2c(C)c2c1ccc1ccccc12
- Activity [1]: 17.3
- Activity [3]: 97%
- Activity [4]: 8.4
- Activity [2]: 97%

Structure (SMILES): O[C@H]1C=Cc2c(ccc3cc4ccc5ccccc5c4cc23)[C@@H]1O
- Activity [1]: 0.65
- Activity [2]: 39%
